In the test the target is T1, Inosine-5'-monophosphate dehydrogenase (Escherichia coli K-12, UniProt P0ADG7).
T1 sequence (P0ADG7 whole entry): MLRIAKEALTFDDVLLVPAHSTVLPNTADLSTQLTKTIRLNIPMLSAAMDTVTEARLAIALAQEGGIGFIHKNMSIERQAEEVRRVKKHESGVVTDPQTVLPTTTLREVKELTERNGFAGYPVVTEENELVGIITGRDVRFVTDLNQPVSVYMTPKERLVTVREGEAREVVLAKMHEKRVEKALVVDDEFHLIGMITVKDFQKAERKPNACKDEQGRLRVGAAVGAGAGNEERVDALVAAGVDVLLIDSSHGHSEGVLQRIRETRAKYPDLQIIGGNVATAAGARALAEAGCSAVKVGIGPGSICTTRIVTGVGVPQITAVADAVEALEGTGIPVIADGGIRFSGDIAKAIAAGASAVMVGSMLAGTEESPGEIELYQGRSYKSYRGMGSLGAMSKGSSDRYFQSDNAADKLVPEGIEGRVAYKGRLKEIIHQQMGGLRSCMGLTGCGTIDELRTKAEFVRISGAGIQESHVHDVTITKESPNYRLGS
Briefly: Inhibition of inosine monophosphate dehydrogenase in Escherichia coli. The gist of the method: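 E. coli B IMP-DH (0-40% ammonium sulfate fraction of frozen paste, redissolved in 0.05 M Tris pH 8.5). Enzyme-started, 25 °C, NADH rise at 360 nm; Ki from weighted fit to linear competitive equation.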

The term Ki denotes a measure of affinity in units of concentration, obtained from inhibition or displacement. Lower therefore signals a stronger hold on the target. `Nc1ncnc2c1nc(SCc1cc([N+](=O)[O-])cc([N+](=O)[O-])c1)n2C1O[C@H](COP(=O)(O)O)[C@@H](O)[C@H]1O` (some centres not stated) displayed an inhibition constant (Ki) of 21 µM.
Take `Nc1ncnc2c1nc(NCc1ccccc1)n2C1O[C@H](COP(=O)(O)O)[C@@H](O)[C@H]1O` (some centres not stated): the Ki is 275 µM.
Turning to `O=[N+]([O-])c1ccc(CSc2nc3c(O)ncnc3n2C2O[C@H](COP(=O)(O)O)[C@@H](O)[C@H]2O)cc1` (some centres not stated), the Ki came out at 26 µM.
Regarding `Nc1ncnc2c1nc(SCc1ccc(C(=O)O)cc1)n2C1O[C@H](COP(=O)(O)O)[C@@H](O)[C@H]1O` (some centres not stated), the Ki was determined as 196 µM.
As to `Nc1ncnc2c1nc(Br)n2[C@@H]1O[C@H](COP(=O)(O)O)[C@@H](O)[C@H]1O`, the affinity, expressed as Ki, was 161 µM.
For `Nc1ncnc2c1nc(SCCCc1ccccc1)n2C1O[C@H](COP(=O)(O)O)[C@@H](O)[C@H]1O` (some centres not stated), the affinity corresponds to a Ki of 64 µM.
Consider `O=P(O)(O)OC[C@H]1OC(n2c(NCc3ccccc3)nc3c(O)ncnc32)[C@H](O)[C@@H]1O` (some centres not stated), for which the affinity corresponds to a Ki of 236 µM.
Regarding `O=c1[nH]cnc2c1nc(SCc1ccc(Cl)cc1)n2C1O[C@H](COP(=O)(O)O)[C@@H](O)[C@H]1O` (some centres not stated), the inhibition constant (Ki) stood at 29 µM.
As for `Nc1ncnc2c1nc(SCc1ccc([N+](=O)[O-])cc1)n2C1O[C@H](COP(=O)(O)O)[C@@H](O)[C@H]1O` (some centres not stated), the affinity corresponds to a Ki of 52 µM.
For `Nc1ncnc2c1nc(SCc1ccccc1)n2C1O[C@H](COP(=O)(O)O)[C@@H](O)[C@H]1O` (some centres not stated), the Ki stood at 124 µM.
Compound `CC(C)(C)c1ccc(CSc2nc3c(N)ncnc3n2C2O[C@H](COP(=O)(O)O)[C@@H](O)[C@H]2O)cc1` (some centres not stated) yielded an inhibition constant (Ki) of 130 µM.
For the compound `Nc1ncnc2c1nc(SCCc1ccccc1)n2C1O[C@H](COP(=O)(O)O)[C@@H](O)[C@H]1O` (some centres not stated), the affinity corresponds to a Ki of 91 µM.
The figure for `COc1ccc(CSc2nc3c(=O)[nH]cnc3n2C2O[C@H](COP(=O)(O)O)[C@@H](O)[C@H]2O)cc1` (some centres not stated) is 41 µM.
With `COc1ccc(CSc2nc3c(N)ncnc3n2C2O[C@H](COP(=O)(O)O)[C@@H](O)[C@H]2O)cc1` (some centres not stated), the inhibition constant Ki is 84 µM.
In the case of `N#Cc1ccc(CSc2nc3c(O)ncnc3n2C2O[C@H](COP(=O)(O)O)[C@@H](O)[C@H]2O)cc1` (some centres not stated), the inhibition constant (Ki) came to 19 µM.
The figure for `Nc1ncnc2c1nc(Sc1ccccc1)n2C1O[C@H](COP(=O)(O)O)[C@@H](O)[C@H]1O` (some centres not stated) is 137 µM.
In turn, `O=c1[nH]cnc2c1nc(SCc1ccccc1)n2C1O[C@H](COP(=O)(O)O)[C@@H](O)[C@H]1O` (some centres not stated) registered an inhibitory constant (Ki) of 46 µM.
`Nc1ncnc2c1nc(S)n2C1O[C@H](COP(=O)(O)O)[C@@H](O)[C@H]1O` (some centres not stated) gave a Ki of 98 µM. Against the preceding compound, the Ki is about 2.1-fold higher.
For the compound `O=c1[nH]cnc2c1nc(Br)n2C1O[C@H](COP(=O)(O)O)[C@@H](O)[C@H]1O` (some centres not stated), the Ki was 271 µM.
For `N#Cc1ccc(CSc2nc3c(N)ncnc3n2C2O[C@H](COP(=O)(O)O)[C@@H](O)[C@H]2O)cc1` (some centres not stated), the affinity corresponds to a Ki of 58 µM.
The figure for `Nc1ncnc2c1nc(SCCc1ccc([N+](=O)[O-])cc1)n2C1O[C@H](COP(=O)(O)O)[C@@H](O)[C@H]1O` (some centres not stated) is 68 µM; for `O=c1[nH]cnc2c1nc(Sc1cccc(C(F)(F)F)c1)n2C1O[C@H](COP(=O)(O)O)[C@@H](O)[C@H]1O` (some centres not stated) it is 105 µM.
`CC(C)(C)c1ccc(CSc2nc3c(=O)[nH]cnc3n2C2O[C@H](COP(=O)(O)O)[C@@H](O)[C@H]2O)cc1` (some centres not stated) yielded a Ki of 129 µM.
In the case of `Nc1ncnc2c1nc(SCc1cccc([N+](=O)[O-])c1)n2C1O[C@H](COP(=O)(O)O)[C@@H](O)[C@H]1O` (some centres not stated), the inhibition constant Ki was 47 µM. This Ki is about 2.7-fold lower than that of the compound before.
The compound `O=[N+]([O-])c1ccc(CCSc2nc3c(O)ncnc3n2C2O[C@H](COP(=O)(O)O)[C@@H](O)[C@H]2O)cc1` (some centres not stated) showed an inhibition constant (Ki) of 54 µM.
`Nc1ncnc2c1nc(SCc1ccc(Cl)cc1)n2C1O[C@H](COP(=O)(O)O)[C@@H](O)[C@H]1O` (some centres not stated) yielded a Ki of 53 µM. The Ki values of the last two compounds are within 1.5-fold of each other.
As for `O=P(O)(O)OC[C@H]1OC(n2c(Sc3ccccc3)nc3c(O)ncnc32)[C@H](O)[C@@H]1O` (some centres not stated), the inhibition constant Ki was determined as 68 µM.
In turn, `Nc1ncnc2c1ncn2[C@@H]1O[C@H](COP(=O)(O)O)[C@@H](O)[C@H]1O` [ADENOSINE PHOSPHATE] came in with a Ki of 450 µM.
As to `CCCCCSc1nc2c(N)ncnc2n1C1O[C@H](COP(=O)(O)O)[C@@H](O)[C@H]1O` (some centres not stated), affinity was put at a Ki of 84 µM.
Compound `Nc1ncnc2c1nc(SCc1ccc(F)cc1)n2C1O[C@H](COP(=O)(O)O)[C@@H](O)[C@H]1O` (some centres not stated) came in with an inhibition constant (Ki) of 74 µM.
Compound `Nc1ncnc2c1nc(SCc1ccc([N+](=O)[O-])cc1Cl)n2C1O[C@H](COP(=O)(O)O)[C@@H](O)[C@H]1O` (some centres not stated) showed a Ki of 17 µM.
As to `Nc1ncnc2c1nc(Sc1ccc(Cl)cc1)n2C1O[C@H](COP(=O)(O)O)[C@@H](O)[C@H]1O` (some centres not stated), the affinity corresponds to a Ki of 70 µM.

The record behind these values is ChEMBL document CHEMBL1121885, “Inhibition of inosinic acid dehydrogenase by 8-substituted purine nucleotides” (J Med Chem, 1981).
